S1P4 ag: activates the human S1P4 receptor. 0.35% of 220,000 active. AID 1509. O95977. S1P4-expressing cell line, agonist reporter assay. activation, % at 4.98 µM; in the data active means activation above about 11%;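 further: 0% = DMSO vehicle and 100% = reference agonist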
Target sequence (O95977 whole entry, looked up): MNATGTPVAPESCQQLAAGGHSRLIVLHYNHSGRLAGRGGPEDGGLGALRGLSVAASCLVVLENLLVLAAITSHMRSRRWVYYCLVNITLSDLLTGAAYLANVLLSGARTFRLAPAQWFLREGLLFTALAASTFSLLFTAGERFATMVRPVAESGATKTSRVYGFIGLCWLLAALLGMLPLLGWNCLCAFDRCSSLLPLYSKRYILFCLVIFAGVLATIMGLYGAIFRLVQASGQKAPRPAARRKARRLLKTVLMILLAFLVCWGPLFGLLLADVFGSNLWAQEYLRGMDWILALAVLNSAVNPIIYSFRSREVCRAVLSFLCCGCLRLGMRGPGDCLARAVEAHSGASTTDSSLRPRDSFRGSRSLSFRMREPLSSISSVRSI
NPY-Y1 antag: blocks the human neuropeptide Y Y1 receptor | P25929 | HEK293-CNG Y1 cells, membrane potential fluorescence; NPY at EC95, then isoproterenol | inhibition, % at 3.6 µM | 1% of 200,000 active | AID 1040;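 active means inhibition above the campaign mean inhibition of all tested compounds plus 3 SD, cut at about 20% in these data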;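 further: 0% = DMSO wells given NPY plus isoproterenol and 100% = isoproterenol alone without NPY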
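Material: HEK293 Y1/CNG channel cell line | Also added: NPY (25 nM), isoproterenol (1 µM), Ro 20-1724 (25 µM) | Compound: One concentration, 3.6 µM, in 0.4% DMSO | Schedule: 3 h dye uptake, 1 h room-temperature compound, 45 min post-isoproterenol | Signal: Membrane-potential fluorescent dye readout | Read-out: % inhibition of NPY effect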
NPY-Y1 PAM-ag: human NPY-Y1 potentiation or agonism, primary screen | P25929 | 0.37% of 220,000 active | activation, % at 3.6 µM | NPY-Y1 expressing cells, potentiator/agonist activation | AID 1304; in the data active means activation above about 33%, passing the limit was not always enough;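 further: cells stimulated with NPY at EC10 then isoproterenol at EC100; 0% = low agonist plus stimulus and 100% = saturating agonist plus stimulus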
NPY Y2 blocker: blocks the human neuropeptide Y Y2 receptor; P49146; NPY-Y2 expressing cells, antagonist mode; inhibition, % at 2.7 µM; 0.99% of 140,000 active; in the data active means inhibition above about 17%;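 further: 0% = vehicle with agonist challenge and 100% = reference antagonist with challenge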
Target sequence (P49146 whole entry, looked up): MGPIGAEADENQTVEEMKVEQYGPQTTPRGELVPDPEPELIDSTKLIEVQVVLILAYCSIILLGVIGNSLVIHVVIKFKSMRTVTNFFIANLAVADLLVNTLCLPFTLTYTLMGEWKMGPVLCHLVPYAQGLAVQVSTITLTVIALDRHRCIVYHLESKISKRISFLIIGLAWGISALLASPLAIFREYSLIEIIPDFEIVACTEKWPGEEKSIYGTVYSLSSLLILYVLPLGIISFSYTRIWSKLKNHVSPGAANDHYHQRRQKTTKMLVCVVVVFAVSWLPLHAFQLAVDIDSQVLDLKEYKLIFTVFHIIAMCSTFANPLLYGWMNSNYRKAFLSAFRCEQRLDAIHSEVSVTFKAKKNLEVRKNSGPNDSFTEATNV
S1P4 antagonist: antagonists of human S1P4 receptor. inhibition, % at 4.98 µM. S1P4-expressing cells, antagonist mode, reporter read-out. O95977. 0.26% of 220,000 active. AID 1510; in the data active means inhibition above about 29%;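 further: 0% = wells stimulated with agonist and 100% = vehicle wells without agonist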
NPY-Y2 PAM-ag: human NPY-Y2 potentiation or agonism, primary screen; P49146; cells expressing NPY-Y2, potentiator/agonist read-out; activation, % at 3.6 µM; 0.45% of 220,000 active; in the data active means activation above about 27%;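 further: cells stimulated with NPY near EC25 plus isoproterenol at EC100; 0% = vehicle plus submaximal agonist and 100% = vehicle plus saturating agonist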
NPY-Y2 pot conf: human NPY-Y2 potentiation or agonism, confirmation. activation, % at 3.6 µM. shares compounds with NPY-Y2 PAM-ag. AID 1539. 20% of 450 active. cell-based NPY-Y2 potentiator/agonist assay; in the data active means activation above about 33%
NPY-Y1 potentiator: counter-screen for NPY-Y2 potentiators or agonists: NPY-Y1 potentiators or agonists | shares compounds with NPY-Y2 PAM-ag | Y1 HEK293-CNG cells, membrane potential fluorescence | activation, % at 3.6 µM | 20% of 450 active | AID 1651; in the data active means activation above about 45%;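 further: cells stimulated with submaximal NPY then isoproterenol with phosphodiesterase inhibitor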
NPY-Y1 ag 2: activates human NPY-Y1, counter-screen for NPY-Y2 potentiators; shares compounds with NPY-Y2 PAM-ag; HEK293 Y1-CNGC, membrane potential fluorescence, agonism; activation, % at 3.6 µM; 37% of 450 active; AID 1702;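 active means activation above the mean of DMSO-only control wells plus 3 SD, cut at about 18% in these data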;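 further: cells stimulated with 1 µM isoproterenol plus the PDE inhibitor Ro 20-1724; 0% = isoproterenol with DMSO and no NPY and 100% = 40 nM NPY; Y1 agonists lower the membrane potential dye signal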
CNGC inhibitor: blocks CNG channel activity, counter-screen for NPY-Y2 potentiators; shares compounds with NPY-Y2 PAM-ag; HEK293-CNG parental, isoproterenol cAMP, membrane potential fluorescence; inhibition, % at 3.6 µM; 32% of 450 active; AID 1703;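 active means inhibition above the control-well mean plus 3 SD of those wells, cut at about 22% in these data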;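 further: 0% = DMSO with isoproterenol and 100% = DMSO without isoproterenol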
Y2 agonist ctr: activates human NPY-Y2 receptor in potentiator counter-screen | shares compounds with NPY-Y2 PAM-ag | HEK293 Y2/CNGC cells, membrane potential fluorescence, agonist mode | activation, % at 3.6 µM | 56% of 450 active | AID 1710;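 active means activation above the mean of solvent-only control wells plus 3 SD, cut at about 10% in these data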;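 further: cells stimulated by isoproterenol with no NPY added so direct agonism is tested; 0% = DMSO with isoproterenol alone and 100% = NPY at EC100 plus isoproterenol; agonism lowers probe fluorescence through less cAMP and CNG channel opening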
The depositor's hits bear a star; · = no result given. In the library only some 2.4% were active in any assay of this set; here they are far more common.

SMILES	S1P4 ag	NPY-Y1 antag	NPY-Y1 PAM-ag	NPY Y2 blocker	S1P4 antagonist	NPY-Y2 PAM-ag	NPY-Y2 pot conf	NPY-Y1 potentiator	NPY-Y1 ag 2	CNGC inhibitor	Y2 agonist ctr
Cc1ccc(-n2c(=O)c3c4c(sc3n3c(=S)[nH]nc23)CCC4)cc1	-0.5	·	-5.7	·	6.5	-17.2	·	·	·	·	·
O=C(Nc1cccc([N+](=O)[O-])c1)c1cc2ccccc2cc1O	1.5	·	27.9	·	4.3	57.4*	5.7	-20.5	-12.5	1.5	11.2*
Cc1cc(C)nc(N(C#N)C(C)C(=O)N(C)C)n1 (configuration not stated)	-3.1	-0.1	-2.4	0.7	8.9	0.5	·	·	·	·	·
CC(C)c1nnc(NC(=O)CCC(=O)Nc2ccc3cn[nH]c3c2)s1	0.0	·	-3.6	·	-3.2	38.8*	0.1	-0.9	3.5	5.9	13.4*
Cc1cc(NC(=O)c2ccccc2F)n(-c2nc3ccccc3[nH]2)n1	-0.1	0.8	19.9	0.7	6.3	91.1*	-0.7	-4.3	-3.3	4.6	1.3
O=C(CCn1nc(-c2ccc(Cl)cc2)c2ccccc2c1=O)NN1CCOCC1	0.1	·	12.2	·	5.4	7.4	·	·	·	·	·
C=CCc1ccccc1OCC(O)CN1CCN(C(=O)OCC)CC1 (configuration not stated)	1.6	3.3	31.4	8.0	-1.4	35.2*	10.7	13.4	19.6*	1.1	6.0
Oc1ccccc1N=Nc1ccccc1O	0.3	-4.1	31.5	·	-8.9	29.2*	35.8*	45.8*	29.9*	27.4*	42.6*
O=C(N=C1SCC(=O)N1c1ccccc1Cl)c1ccccc1	0.5	-2.5	10.0	·	-1.2	-7.1	·	·	·	·	·
CSc1ccc(NC(=O)Nc2cc(C)ccn2)cc1	2.2	·	21.9	·	-12.9	17.1	·	·	·	·	·
O=C(Nc1cccc(S(=O)(=O)Nc2ccc(Cl)cc2)c1)c1ccc(Cl)nc1	-1.0	6.3	1.0	-2.2	-39.4	46.2*	11.2	-16.4	-20.8	1.0	3.4
O/N=C/c1ccn(-c2ccc(Br)cc2)c1	-0.3	0.6	5.4	·	5.6	-2.2	·	·	·	·	·
Oc1ccccc1-c1nc(NCC2CCCO2)c2ccccc2n1 (configuration not stated)	-1.1	-4.2	22.0	-0.7	-10.4	41.1*	37.3*	24.4	17.3	24.4*	19.1*
CCOC(=O)/C=C/C(=O)OCC(=O)Nc1ccc([N+](=O)[O-])cc1	0.3	·	6.4	·	19.6	11.2	·	·	·	·	·
COc1ccc(-c2[nH]ncc2CN2CCC(OCc3ccccn3)CC2)c(F)c1	0.7	·	3.3	·	-1.4	-7.3	·	·	·	·	·
CC(C)C(c1nnnn1Cc1ccc(F)cc1)N1CCN(C2CCCC2)CC1 (configuration not stated)	1.5	9.7	-16.4	·	14.3	-16.2	·	·	·	·	·
Cn1c(=N)n(CC(O)c2ccco2)c2ccccc21 (configuration not stated)	0.6	7.5	0.2	4.2	-9.7	-25.8	·	·	·	·	·
COc1ccccc1OCCC(=O)OCC(=O)c1c(N)n(C)c(=O)n(C)c1=O	0.5	-0.4	5.0	·	-12.2	13.4	·	·	·	·	·
Cc1ccc(NS(=O)(=O)c2ccc(C(=O)N3CCN(c4ncccn4)CC3)cc2)cc1	2.6	-0.7	8.2	·	-6.2	34.8*	-4.7	-18.7	-19.8	-9.7	-12.6
COCCN1C(=O)C(CC(=O)Nc2ccc(C(C)=O)cc2)SC1=Nc1ccccc1 (configuration not stated)	-1.1	-12.3	30.2	-3.1	2.6	43.0*	36.6*	48.9*	41.7*	34.2*	34.4*
Cc1cccc(-n2c(N)cc(=O)nc2SCC(=O)Nc2cc(C)on2)c1	0.1	3.0	34.4	1.7	-15.1	78.7*	-4.4	2.4	-5.5	-3.7	-7.9
O=C(Nc1cc(S(=O)(=O)N2CCCCC2)ccc1Cl)c1ccccc1NS(=O)(=O)c1ccc(F)cc1	0.1	6.2	-59.1	2.5	-7.9	42.2*	30.1	5.0	0.4	13.8	19.1*
COC(=O)c1cnc(Oc2ccc(NC(=O)NC(=O)c3ccccc3Cl)cc2)cc1C(F)(F)F	2.1	·	-19.4	·	4.4	4.6	·	·	·	·	·
COc1ccc(-c2cc(C#N)nc(Oc3ccc(Cl)cc3)n2)cc1	-0.8	2.0	-20.8	5.5	3.8	-6.5	·	·	·	·	·
CC(NCc1ccc(S(N)(=O)=O)cc1)C(=O)N1c2ccccc2CC1C (configuration not stated)	-0.4	·	23.2	·	-16.4	-1.6	·	·	·	·	·
SMILES	S1P4 ag	NPY-Y1 antag	NPY-Y1 PAM-ag	NPY Y2 blocker	S1P4 antagonist	NPY-Y2 PAM-ag	NPY-Y2 pot conf	NPY-Y1 potentiator	NPY-Y1 ag 2	CNGC inhibitor	Y2 agonist ctr
CC(NCc1cc(Br)ccc1OCC(=O)NCc1ccccc1)c1ccccc1 (configuration not stated)	-0.2	16.3	1.6	·	-9.4	-0.8	·	·	·	·	·
N=c1c2c(ncn1CCN1CCOCC1)Oc1cc(O)ccc1C2c1ccccc1 (configuration not stated)	0.5	·	-7.0	·	4.5	1.5	·	·	·	·	·
O=[N+]([O-])c1cc(C(F)(F)F)cc([N+](=O)[O-])c1NCCNC(=S)Nc1ccc(Cl)c(Cl)c1	-0.3	·	1.9	·	-0.1	102.1*	33.6*	23.6	17.6*	19.7	46.6*
O=C(NNc1ccc(C(F)(F)F)cc1[N+](=O)[O-])c1ccc(NS(=O)(=O)c2ccc(F)cc2)cc1	0.8	-11.6	37.9	-6.3	-18.6	44.6*	58.1*	71.6*	61.6*	62.0*	61.9*
O=C(CSCCO)Nc1ccc([N+](=O)[O-])cc1	0.8	2.2	10.4	·	-0.8	11.9	·	·	·	·	·
CCn1c(N)nc2c1c(=O)n(C)c(=O)n2C	-2.2	1.2	-7.3	-1.3	-2.5	1.3	·	·	·	·	·
O=C(NCc1cccc(Cl)c1)c1cc(COc2ccc3ncccc3c2)on1	1.9	0.4	2.7	·	-11.3	36.9*	-2.0	-28.8	-10.3	-4.7	-0.8
Cc1c(C(=O)O)[nH]c2ccc([N+](=O)[O-])cc12	1.8	-9.4	18.0	·	0.8	30.4*	27.7	35.9	38.8*	21.4	31.4*
COc1ccc2c(c1)-c1c(ssc1=S)C(C)(C)N2C(=O)CSC1=NCCS1	3.2	-8.7	50.8	-8.0	-11.8	43.0*	25.5	28.1	23.5*	23.5*	19.9*
OC(CNc1ccccc1)COc1ccc(OCC(O)CNc2ccccc2)cc1 (configuration not stated)	0.6	-18.7	38.7	-3.1	-19.5	37.0*	42.6*	56.6*	44.0*	44.0*	47.5*
O=C(Nc1ccc(OCC(F)(F)C(F)F)c(C(F)(F)F)c1)c1ccccc1O	2.7	6.0	40.6	3.9	-2.9	61.3*	3.4	-17.1	-17.3	-11.4	0.8
CCOC(=O)C(=CNc1cc(C)nn1-c1ccc(C)cc1)C(=O)OCC	1.5	9.1	14.6	13.0	-2.3	36.2*	1.6	-6.6	-6.7	-11.6	-1.6

Compound activity as filed in PubChem.
